Consider two compounds from ChEMBL document CHEMBL5126625, “Discovery of AZD4831, a Mechanism-Based Irreversible Inhibitor of Myeloperoxidase, As a Potential Treatment for Heart Failure with Preserved Ejection Fraction” (J Med Chem, 2022).

≈ marks a conversion by molar mass, not a printed value.

The nature of data set [1]: Drug uptake in Lister Hooded rat liver assessed as nonextractable fraction at 4.55 umol/kg, po measured after 24 hrs by whole body autoradiography. As to conditions: in vivo, at 4.55 µmol/kg; call rule not given here. In kind it is ADME, organism-based. In short, it runs like this:
(§1)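 Rats were given a single oral dose of 10 MBq/kg of the [14C]-labelled compound. Whole-body autoradiography was done 24 h post-dose on sections before and after extraction, with the nonextractable liver fraction taken from the extracted sections. Whole-body drug-related material was also measured at 7 days.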

The nature of data set [2]: Drug uptake in Lister Hooded rat eyes at 4.55 umol/kg, po measured after 24 hrs by whole body autoradiography. As to conditions: in vivo, dose 4.55 µmol/kg. Type of data set: ADME, organism-based, Eye. In short, it runs like this: as §1
Data set [3] is described as follows: Drug uptake in Lister Hooded rat at 4.55 umol/kg, po measured after 7 days by whole body autoradiography. In kind it is ADME, organism-based. As to conditions: in vivo, 168 h, at 4.55 µmol/kg, time 7 day. A digest of the protocol: as §1
Data set [4] is described as follows: Drug uptake in Lister Hooded rat pigmented skin at 4.55 umol/kg, po measured after 24 hrs by whole body autoradiography. Type of data set: ADME, organism-based, Skin of body. The note with it: in vivo, dose 4.55 µmol/kg. A digest of the protocol:
as §1

A short description of data set [5]: Toxicity in dog assessed as NOAEL by 9 months toxicology study. On the set-up: species or system Canis lupus familiaris. As to conditions: in vivo, 6570 h. A digest of the protocol: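 Pivotal 9-month repeat-dose toxicology study in dogs with daily dosing up to 100 mg/kg/day. Endpoints included food consumption, body weight and pathology. The NOAEL was assigned from these findings.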

The nature of data set [6]: physchem. The note with it: phosphate buffer, pH 7.4.
A short description of data set [7]: Apparent permeability of the compound across apical to basolateral side in human Caco-2 cells at 10 uM by LC-MS/MS analysis.
In data set [8] the target is Cytochrome P450 2D6 (Homo sapiens, UniProt P10635). In words: Inhibition of CYP2D6 (unknown origin) using coumarin as substrate preincubated with enzyme for 10 mins followed by NADPH addition and measured after 20 to 50 mins by fluorescence based method.
Data set [9] in a line: Toxicity in dog assessed as body weight by 9 months toxicology study. The arrangement: species or system Canis lupus familiaris. The note with it: in vivo, 6570 h. A digest of the protocol: (§2)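 Pivotal 9-month repeat-dose toxicology study in dogs at doses up to 100 mg/kg/day, with food consumption, body weight and pathology monitored.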
Data set [10] is described as follows: Toxicity in dog assessed as food intake by 9 months toxicology study. The arrangement: species or system Canis lupus familiaris. As to conditions: in vivo, 6570 h. In short, it runs like this:
as §2

For data set [11], the target named is Cytochrome P450 2C9 (Homo sapiens, UniProt P11712). The data set is described as follows: Inhibition of human recombinant CYP2C9 using coumarin as substrate preincubated with enzyme for 10 mins followed by NADPH addition and measured after 20 to 50 mins by fluorescence based method.
A short description of data set [12]: Oral bioavailability in Wistar Han rat measured up to 24 hrs by LC-MS/MS analysis. Type of data set: ADME, organism-based. The note with it: in vivo.
Data set [13] addresses Cytochrome P450 3A4 (Homo sapiens, UniProt P08684).
Data set [14] deals with Voltage-gated inwardly rectifying potassium channel KCNH2 (Homo sapiens, UniProt Q12809).
For data set [15], the target named is Cytochrome P450 2C19 (Homo sapiens, UniProt P33261). In words: Inhibition of human recombinant CYP2C19 using coumarin as substrate preincubated with enzyme for 10 mins followed by NADPH addition and measured after 20 to 50 mins by fluorescence based method.
Data set [16] can be described thus: Lipophilicity, log D of the compound. The note with it: octanol/water.
A short description of data set [17]: Toxicity in male rat assessed as NOAEL by 6 months toxicology study. The note with it: in vivo, 4380 h. In short, it runs like this:
(§3)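 Pivotal 6-month repeat-dose toxicology study in rats with daily dosing up to 125 mg/kg/day. Males and females were assessed separately, and a NOAEL was assigned for each sex.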

The target in data set [18] is T1, Cytochrome P450 1A2 (Homo sapiens, UniProt P05177).
T1 sequence (P05177 whole entry): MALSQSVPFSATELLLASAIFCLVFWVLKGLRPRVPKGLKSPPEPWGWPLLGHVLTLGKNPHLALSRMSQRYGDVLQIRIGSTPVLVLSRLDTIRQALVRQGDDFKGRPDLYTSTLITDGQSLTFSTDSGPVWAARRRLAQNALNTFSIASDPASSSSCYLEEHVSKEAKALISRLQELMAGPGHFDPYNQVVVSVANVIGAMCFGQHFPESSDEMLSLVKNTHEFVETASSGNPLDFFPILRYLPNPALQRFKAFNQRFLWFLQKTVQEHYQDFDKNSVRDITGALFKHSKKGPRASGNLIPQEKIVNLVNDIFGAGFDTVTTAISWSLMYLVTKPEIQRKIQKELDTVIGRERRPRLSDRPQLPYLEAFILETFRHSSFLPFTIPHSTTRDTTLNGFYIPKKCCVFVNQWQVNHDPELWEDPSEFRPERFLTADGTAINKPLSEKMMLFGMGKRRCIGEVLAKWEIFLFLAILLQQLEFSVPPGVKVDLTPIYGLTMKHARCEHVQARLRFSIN
In words: Inhibition of human recombinant CYP1A2 using coumarin as substrate preincubated with enzyme for 10 mins followed by NADPH addition and measured after 20 to 50 mins by fluorescence based method.

A short description of data set [19]: Toxicity in rat bone marrow by micronucleus test.
The subject of data set [20] is Mus musculus. The data set is described as follows: In vivo inhibition of MPO in peritoneal lavage of zymosan-induced neutrophilic peritonitis BALB/c mouse model at 0.01 to 10 umol/kg, po administered 2 hrs prior to zymosan injection and measured after 2 hrs by chemiluminescence assay. In kind it is functional, organism-based. As to conditions: dose 0.01-10 µmol/kg, time 4.0 hrs, DDE = dose-dependent effect. A digest of the protocol: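 BALB/c mice given 10, 1, 0.1 or 0.01 µmol/kg orally 2 h before intraperitoneal zymosan. Peritoneal lavage collected 2 h later and peroxidase activity quantified by chemiluminescence; neutrophils dominate the infiltrate, so activity attributed to MPO.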

Data set [21] in a line: Drug uptake in human hepatocytes assessed as covalent binding measured per mg protein. In kind it is ADME, cell-based, Hepatocyte. A digest of the protocol:
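[14C]-labelled compound incubated with human hepatocytes; covalently bound radioactivity expressed as pmol per mg protein.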

Data set [22] is described as follows: Oral bioavailability in Beagle dog measured up to 24 hrs by LC-MS/MS analysis. In kind it is ADME, organism-based, Canis lupus familiaris. As to conditions: in vivo.
Data set [23] can be described thus: Toxicity in female rat assessed as NOAEL by 6 months toxicology study. The note with it: in vivo, 4380 h. In short, it runs like this:
as §3

Chain of Voltage-gated inwardly rectifying potassium channel KCNH2 (Q12809 whole entry): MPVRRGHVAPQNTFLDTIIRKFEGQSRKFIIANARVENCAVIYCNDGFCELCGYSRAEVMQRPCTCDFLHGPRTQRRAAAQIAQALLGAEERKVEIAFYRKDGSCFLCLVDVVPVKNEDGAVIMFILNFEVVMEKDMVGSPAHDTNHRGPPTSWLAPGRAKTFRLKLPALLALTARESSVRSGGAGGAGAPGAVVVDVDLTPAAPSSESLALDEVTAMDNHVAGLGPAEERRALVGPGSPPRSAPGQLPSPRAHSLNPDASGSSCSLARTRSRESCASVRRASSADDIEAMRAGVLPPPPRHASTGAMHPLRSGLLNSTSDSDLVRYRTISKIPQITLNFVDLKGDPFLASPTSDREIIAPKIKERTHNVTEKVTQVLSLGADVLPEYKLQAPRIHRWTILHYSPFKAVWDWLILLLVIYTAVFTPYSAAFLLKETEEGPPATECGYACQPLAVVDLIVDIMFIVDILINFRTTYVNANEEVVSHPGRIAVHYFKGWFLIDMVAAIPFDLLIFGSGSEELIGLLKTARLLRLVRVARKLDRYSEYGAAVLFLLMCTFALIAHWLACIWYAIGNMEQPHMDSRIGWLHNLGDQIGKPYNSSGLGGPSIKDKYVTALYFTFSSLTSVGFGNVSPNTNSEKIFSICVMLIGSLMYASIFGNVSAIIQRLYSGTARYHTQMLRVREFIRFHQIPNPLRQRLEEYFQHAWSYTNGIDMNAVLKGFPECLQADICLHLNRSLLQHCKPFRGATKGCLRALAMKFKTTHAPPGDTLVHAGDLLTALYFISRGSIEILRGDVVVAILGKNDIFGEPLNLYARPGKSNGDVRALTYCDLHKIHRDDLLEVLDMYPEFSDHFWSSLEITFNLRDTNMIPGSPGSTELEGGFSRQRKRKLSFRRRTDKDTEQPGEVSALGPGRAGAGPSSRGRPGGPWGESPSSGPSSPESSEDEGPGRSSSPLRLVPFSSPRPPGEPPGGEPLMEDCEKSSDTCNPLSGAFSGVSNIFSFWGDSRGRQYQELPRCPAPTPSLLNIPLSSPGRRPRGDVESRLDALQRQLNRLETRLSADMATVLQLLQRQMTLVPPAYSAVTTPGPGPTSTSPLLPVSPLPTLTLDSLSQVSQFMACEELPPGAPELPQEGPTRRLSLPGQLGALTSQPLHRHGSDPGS
Chain of Cytochrome P450 3A4 (P08684 whole entry): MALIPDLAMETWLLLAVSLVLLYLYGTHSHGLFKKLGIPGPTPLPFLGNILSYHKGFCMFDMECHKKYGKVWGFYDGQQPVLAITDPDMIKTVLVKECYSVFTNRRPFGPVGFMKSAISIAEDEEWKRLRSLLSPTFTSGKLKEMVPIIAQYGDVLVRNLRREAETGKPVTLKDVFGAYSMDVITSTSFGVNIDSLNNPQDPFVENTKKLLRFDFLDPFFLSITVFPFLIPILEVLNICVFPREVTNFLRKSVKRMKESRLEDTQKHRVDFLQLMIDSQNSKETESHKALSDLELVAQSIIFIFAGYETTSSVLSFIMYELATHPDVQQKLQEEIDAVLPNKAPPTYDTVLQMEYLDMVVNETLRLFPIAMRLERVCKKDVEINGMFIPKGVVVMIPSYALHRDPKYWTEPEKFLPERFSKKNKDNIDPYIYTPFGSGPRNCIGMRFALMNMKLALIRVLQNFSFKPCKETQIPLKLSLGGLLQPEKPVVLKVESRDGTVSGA
Chain of Cytochrome P450 2C19 (P33261 whole entry): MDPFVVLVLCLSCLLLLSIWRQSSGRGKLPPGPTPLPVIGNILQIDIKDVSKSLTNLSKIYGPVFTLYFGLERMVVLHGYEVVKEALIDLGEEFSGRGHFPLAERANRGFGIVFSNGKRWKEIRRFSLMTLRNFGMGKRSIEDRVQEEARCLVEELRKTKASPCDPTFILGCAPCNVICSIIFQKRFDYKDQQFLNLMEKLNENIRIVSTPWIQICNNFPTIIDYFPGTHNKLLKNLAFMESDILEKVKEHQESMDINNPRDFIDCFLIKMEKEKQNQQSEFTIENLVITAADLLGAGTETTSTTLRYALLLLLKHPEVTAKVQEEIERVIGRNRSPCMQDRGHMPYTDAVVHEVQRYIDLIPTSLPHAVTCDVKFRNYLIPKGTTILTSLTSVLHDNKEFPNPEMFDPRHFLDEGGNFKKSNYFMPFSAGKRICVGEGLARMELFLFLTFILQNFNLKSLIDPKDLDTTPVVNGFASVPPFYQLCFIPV
Chain of Cytochrome P450 2C9 (P11712 whole entry): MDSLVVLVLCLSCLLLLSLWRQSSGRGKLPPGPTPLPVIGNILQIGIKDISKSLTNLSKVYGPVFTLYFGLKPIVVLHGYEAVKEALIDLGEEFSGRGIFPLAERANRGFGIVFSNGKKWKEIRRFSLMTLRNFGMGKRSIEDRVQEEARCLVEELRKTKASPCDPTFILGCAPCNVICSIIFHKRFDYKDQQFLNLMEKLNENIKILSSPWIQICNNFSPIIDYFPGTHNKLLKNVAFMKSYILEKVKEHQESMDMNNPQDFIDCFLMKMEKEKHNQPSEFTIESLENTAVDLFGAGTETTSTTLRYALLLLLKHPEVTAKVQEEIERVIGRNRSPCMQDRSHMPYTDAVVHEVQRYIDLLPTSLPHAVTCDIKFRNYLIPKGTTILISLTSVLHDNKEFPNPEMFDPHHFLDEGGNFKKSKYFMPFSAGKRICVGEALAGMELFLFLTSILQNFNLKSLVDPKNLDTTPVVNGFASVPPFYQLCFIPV
Chain of Cytochrome P450 2D6 (P10635 whole entry): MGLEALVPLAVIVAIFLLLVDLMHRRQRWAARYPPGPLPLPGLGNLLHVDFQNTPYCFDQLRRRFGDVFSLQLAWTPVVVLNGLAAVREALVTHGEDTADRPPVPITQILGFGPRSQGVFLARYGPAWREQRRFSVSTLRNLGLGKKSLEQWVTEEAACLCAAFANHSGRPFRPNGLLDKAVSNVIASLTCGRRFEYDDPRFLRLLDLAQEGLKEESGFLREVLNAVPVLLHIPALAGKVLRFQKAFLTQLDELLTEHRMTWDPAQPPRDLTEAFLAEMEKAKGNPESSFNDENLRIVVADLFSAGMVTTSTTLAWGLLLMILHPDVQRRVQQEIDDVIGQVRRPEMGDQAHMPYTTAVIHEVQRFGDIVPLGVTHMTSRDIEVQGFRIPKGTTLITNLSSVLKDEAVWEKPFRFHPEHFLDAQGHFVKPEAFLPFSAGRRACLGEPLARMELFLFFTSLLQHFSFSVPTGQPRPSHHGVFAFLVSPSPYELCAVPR

Turning to `C[C@@H](N)c1cc(Cl)ccc1Cn1c2cc[nH]c2c(=O)[nH][14c]1=S`, the Drug uptake is listed as under 0.2% in data set [1], “Active” in [2], 0.1% in [3] and “Active” in data set [4].
For `C[C@@H](N)c1cc(Cl)ccc1Cn1c(=S)[nH]c(=O)c2[nH]ccc21`, the NOAEL turned out to be 100 mg/kg/day in [5], 125 mg/kg/day in data set [17] and 125 mg/kg/day in data set [23]. Further, in data set [6], the thermodynamic solubility at 18 h came out at 270 µM (≈ 90.4 µg/mL). Moreover, in data set [7], the apical-to-basolateral permeability (Papp A→B) at 10 µM was determined as 11 ×10⁻⁶ cm/s. For the same compound, the IC50 in data set [8] was over 30 µM; in data set [11], over 30 µM; in data set [13] it was 6 µM; in data set [14], 21 µM; in data set [15], over 30 µM; in [18], over 30 µM. The Activity entry in data set [9], in [10] and in data set [19] was “Non-Toxic” throughout. The bioavailability was found to be 61% in [12] and 52% in data set [22]. Moreover, the logD in data set [16] is 1.2. The inhibition result in data set [20] is “Dde”. In data set [21], the Drug uptake turned out to be 56 pmol.
